# Results collected from several papers.
# Protocols differ between the studies behind these lines.
# Target: Muscarinic acetylcholine receptor M3 (CHRM3, Homo sapiens, UniProt P20309)
# Tested at: 10 µM
SMILES,test,inhibition
COc1ccc(C(=O)NCc2cc(C(C)C)no2)cc1OC1CCN(C)CC1,"ligand displacement, radioligand",26%
CCC(=NO)C(C)=Cc1ccc(F)c(C)c1,ligand displacement,-5.75%
C[C@H](C(=O)N[C@H]1COc2ccccc2[C@@H]1S(C)(=O)=O)c1ccc(F)cc1,cell-free assay,12%
CN1CC[C@@]2(C)c3cc(OC(=O)Nc4ccccc4)ccc3N(C)[C@@H]12,"ligand displacement, radioligand",3.1%
Cc1ccccc1Oc1cc(-n2c(=O)cc(C(F)(F)F)[nH]c2=O)c2ccccc2c1Cl,ligand displacement,-16.2%
COCc1c(-c2cc3cc(C)cc(OC)c3s2)c2c(N)ncnn2c1CN1CCNC(=O)C1,"ligand displacement, radioligand",0%
c1ccc(C(NCCNC(c2ccccc2)c2ccccc2)c2ccccc2)cc1,cell-free assay,11%
CCN(CC)CCCC[C@H](NC(=O)[C@H](CC(C)C)NC(=O)[C@H](C)NC(=O)[C@H](Cc1ccccc1)NC(=O)c1ccc(C(C)(C)C)cc1)C(=O)N[C@@H](CO)C(=O)OC,"ligand displacement, radioligand",7%
CC(C)N1CCC[C@H]1CNC(=O)c1cn(C2CCCC2)c(=O)c2c1c1ccccc1n2C,"ligand displacement, radioligand",12%
Clc1ccc2c(C3CCN(CCc4c[nH]c5ccccc45)CC3)c[nH]c2c1,"ligand displacement, radioligand",61%
